Calls of active or inactive are those of the source. No cut-off for these calls is given here.
Assays:
COLO 205 = test: Cytotoxicity against human COLO205 cells after 72 hrs by MTS assay; details: COLO 205, 72 h
A-375 = test: Cytotoxicity against human A375 cells after 72 hrs by MTS assay; details: A-375, 72 h
[1] = target: T1, Dual specificity mitogen-activated protein kinase kinase 1 (Homo sapiens, UniProt Q02750); test: Inhibition of MEK1-mediated ERK1 phosphorylation using IPTTPITTYFFFK-5FAM-COOH as substrate by fluorescent polarization assay
[2] = Half life in rat liver microsomes; type: ADME, Microsome
HL-60 = test: Antitumor activity against human HL60 cells xenograft model assessed as inhibition of tumor regression at 10 mg/kg, po; type: functional, organism-based; set-up: dose 10 mg/kg
How it was run: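 HL-60 (NRAS) xenograft; compound given orally once daily at maximum tolerated dose over days 12–25 after tumor implant; tumor response followed versus control, complete regressions counted per group.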

[3] = target: Angiopoietin-1 receptor (Homo sapiens) (UniProt Q02763); test: Inhibition of Tie2 at 10 uM
[4] = target: Tyrosine-protein kinase ABL1 (Homo sapiens) (UniProt P00519); test: Inhibition of ABL1 at 10 uM
[5] = target: T1, Dual specificity mitogen-activated protein kinase kinase 1; test: Inhibition of MEK1-mediated Erk1/2 phosphorylation in human HT-29 cells at 3 mg/kg plasma concentration measured after 4 hrs by in vivo pharmacodynamic model; type: organism-based; set-up: dose 3 mg/kg
How it was run: (§1)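 In vivo pharmacodynamic study: p-ERK1/2 suppression measured 4 h after dosing across a dose response and related to compound plasma concentration.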

[6] = Half life in human liver microsomes; type: ADME, Microsome
Rattus norvegicus = test: Dose normalized AUC in rat at 1 mg/kg, iv and 5 mg/kg, po; type: ADME, organism-based; details: in vivo
[7] = target: RAC-gamma serine/threonine-protein kinase (Homo sapiens) (UniProt Q9Y243); test: Inhibition of AKT3 at 10 uM
[8] = target: Tyrosine-protein kinase SYK (Homo sapiens) (UniProt P43405); test: Inhibition of Syk at 10 uM
[9] = Volume of distribution at steady state in rat at 1 mg/kg, iv and 5 mg/kg, po; type: ADME, organism-based; details: in vivo, read-out: Vdss
[10] = target: Serine/threonine-protein kinase PLK3 (Homo sapiens) (UniProt Q9H4B4); test: Inhibition of PLK3 at 10 uM
[11] = target: Proto-oncogene tyrosine-protein kinase Src (Homo sapiens) (UniProt P12931); test: Inhibition of cSRC at 10 uM
[12] = target: Insulin receptor (Homo sapiens) (UniProt P06213); test: Inhibition of IR at 10 uM
[13] = Inhibition of cytochrome P450 at 10 uM; type: ADME
[14] = target: Epidermal growth factor receptor (Homo sapiens) (UniProt P00533); test: Inhibition of EGFR at 10 uM
[15] = target: 3-phosphoinositide-dependent protein kinase 1 (Homo sapiens) (UniProt O15530); test: Inhibition of PDK1 at 10 uM
[16] = Clearance in rat at 1 mg/kg, iv and 5 mg/kg, po; type: ADME, organism-based; details: in vivo
[17] = target: RAF proto-oncogene serine/threonine-protein kinase (Homo sapiens) (UniProt P04049); test: Inhibition of c-RAF at 10 uM
[18] = Oral bioavailability in rat at 5 mg/kg; type: ADME, organism-based; details: in vivo
[19] = target: Calcium/calmodulin-dependent protein kinase type 1D (Homo sapiens) (UniProt Q8IU85); test: Inhibition of CAMK1delta at 10 uM
[20] = target: Mitogen-activated protein kinase 14 (Homo sapiens) (UniProt Q16539); test: Inhibition of p38alpha at 10 uM
[21] = target: Platelet-derived growth factor receptor beta (Homo sapiens) (UniProt P09619); test: Inhibition of PDGFRbeta at 10 uM
[22] = target: Protein kinase C alpha type (Homo sapiens) (UniProt P17252); test: Inhibition of PKCalpha at 10 uM
[23] = target: Glycogen synthase kinase-3 beta (Homo sapiens) (UniProt P49841); test: Inhibition of GSK3beta at 10 uM
[24] = target: T2, Tyrosine-protein kinase JAK3 (Homo sapiens) (UniProt P52333); test: Inhibition of JAK3 at 10 uM
T2 sequence (whole entry): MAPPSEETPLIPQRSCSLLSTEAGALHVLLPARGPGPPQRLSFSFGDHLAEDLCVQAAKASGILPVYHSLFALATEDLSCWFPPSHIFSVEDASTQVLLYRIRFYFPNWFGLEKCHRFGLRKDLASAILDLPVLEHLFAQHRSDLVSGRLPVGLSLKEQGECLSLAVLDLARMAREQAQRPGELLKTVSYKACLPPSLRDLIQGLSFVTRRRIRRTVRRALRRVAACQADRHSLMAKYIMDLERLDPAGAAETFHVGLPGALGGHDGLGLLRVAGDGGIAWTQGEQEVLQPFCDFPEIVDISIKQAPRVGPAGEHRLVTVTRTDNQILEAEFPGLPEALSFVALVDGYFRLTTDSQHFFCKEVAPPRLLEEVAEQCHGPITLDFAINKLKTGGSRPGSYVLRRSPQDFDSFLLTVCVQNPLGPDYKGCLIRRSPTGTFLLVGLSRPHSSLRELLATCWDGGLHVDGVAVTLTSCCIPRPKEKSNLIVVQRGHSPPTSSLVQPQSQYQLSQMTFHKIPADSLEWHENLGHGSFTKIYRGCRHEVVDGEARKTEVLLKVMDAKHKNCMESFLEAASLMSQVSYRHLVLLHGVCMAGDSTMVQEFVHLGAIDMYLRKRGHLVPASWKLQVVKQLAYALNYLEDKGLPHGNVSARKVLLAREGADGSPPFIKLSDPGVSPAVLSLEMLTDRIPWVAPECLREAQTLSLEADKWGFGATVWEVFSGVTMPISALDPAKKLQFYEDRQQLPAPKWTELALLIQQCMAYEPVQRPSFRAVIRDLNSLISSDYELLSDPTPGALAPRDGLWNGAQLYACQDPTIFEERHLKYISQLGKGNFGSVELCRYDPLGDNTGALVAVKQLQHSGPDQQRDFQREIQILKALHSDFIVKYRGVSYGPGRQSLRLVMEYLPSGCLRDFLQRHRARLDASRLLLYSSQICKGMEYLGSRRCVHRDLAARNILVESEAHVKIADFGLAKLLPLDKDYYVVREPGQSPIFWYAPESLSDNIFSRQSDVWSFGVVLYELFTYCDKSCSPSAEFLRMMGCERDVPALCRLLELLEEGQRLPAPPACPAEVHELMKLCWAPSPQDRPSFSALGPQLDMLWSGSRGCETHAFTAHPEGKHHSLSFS

[25] = target: Cyclin-dependent kinase 2/cyclin A (Homo sapiens) (UniProt P24941+P20248+P78396); test: Inhibition of CDK2/cyclin A at 10 uM; type: protein-complex assay
[26] = target: Hepatocyte growth factor receptor (Homo sapiens) (UniProt P08581); test: Inhibition of cMET at 10 uM
[27] = target: T1, Dual specificity mitogen-activated protein kinase kinase 1; test: Inhibition of MEK1-mediated Erk1/2 phosphorylation in human HT-29 cells at 30 mg/kg measured after 4 hrs by in vivo pharmacodynamic model; type: organism-based; set-up: dose 30 mg/kg; how it was run: as §1

Sequence of Mitogen-activated protein kinase 14 (Homo sapiens) (Q16539 whole entry): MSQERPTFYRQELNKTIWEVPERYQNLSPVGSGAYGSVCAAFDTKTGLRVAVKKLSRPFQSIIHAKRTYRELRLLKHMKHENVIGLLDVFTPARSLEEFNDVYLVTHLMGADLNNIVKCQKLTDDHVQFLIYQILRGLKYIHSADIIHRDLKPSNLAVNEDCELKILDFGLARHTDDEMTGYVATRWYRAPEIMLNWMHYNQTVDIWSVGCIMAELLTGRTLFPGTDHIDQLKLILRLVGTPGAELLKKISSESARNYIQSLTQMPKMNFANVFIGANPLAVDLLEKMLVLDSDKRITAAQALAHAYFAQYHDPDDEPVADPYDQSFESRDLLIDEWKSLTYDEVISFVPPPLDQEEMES
T1 sequence (Q02750 whole entry): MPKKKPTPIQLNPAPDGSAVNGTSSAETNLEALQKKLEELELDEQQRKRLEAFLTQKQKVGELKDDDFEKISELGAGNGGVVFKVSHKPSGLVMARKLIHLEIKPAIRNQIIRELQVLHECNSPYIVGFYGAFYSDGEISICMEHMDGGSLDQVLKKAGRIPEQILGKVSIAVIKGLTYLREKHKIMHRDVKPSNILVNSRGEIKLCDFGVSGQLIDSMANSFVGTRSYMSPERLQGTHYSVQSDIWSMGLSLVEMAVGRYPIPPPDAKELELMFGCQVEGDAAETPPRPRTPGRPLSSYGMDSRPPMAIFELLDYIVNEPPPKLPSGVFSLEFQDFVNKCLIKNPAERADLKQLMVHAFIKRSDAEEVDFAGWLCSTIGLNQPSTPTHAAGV
Sequence of Platelet-derived growth factor receptor beta (Homo sapiens) (P09619 whole entry): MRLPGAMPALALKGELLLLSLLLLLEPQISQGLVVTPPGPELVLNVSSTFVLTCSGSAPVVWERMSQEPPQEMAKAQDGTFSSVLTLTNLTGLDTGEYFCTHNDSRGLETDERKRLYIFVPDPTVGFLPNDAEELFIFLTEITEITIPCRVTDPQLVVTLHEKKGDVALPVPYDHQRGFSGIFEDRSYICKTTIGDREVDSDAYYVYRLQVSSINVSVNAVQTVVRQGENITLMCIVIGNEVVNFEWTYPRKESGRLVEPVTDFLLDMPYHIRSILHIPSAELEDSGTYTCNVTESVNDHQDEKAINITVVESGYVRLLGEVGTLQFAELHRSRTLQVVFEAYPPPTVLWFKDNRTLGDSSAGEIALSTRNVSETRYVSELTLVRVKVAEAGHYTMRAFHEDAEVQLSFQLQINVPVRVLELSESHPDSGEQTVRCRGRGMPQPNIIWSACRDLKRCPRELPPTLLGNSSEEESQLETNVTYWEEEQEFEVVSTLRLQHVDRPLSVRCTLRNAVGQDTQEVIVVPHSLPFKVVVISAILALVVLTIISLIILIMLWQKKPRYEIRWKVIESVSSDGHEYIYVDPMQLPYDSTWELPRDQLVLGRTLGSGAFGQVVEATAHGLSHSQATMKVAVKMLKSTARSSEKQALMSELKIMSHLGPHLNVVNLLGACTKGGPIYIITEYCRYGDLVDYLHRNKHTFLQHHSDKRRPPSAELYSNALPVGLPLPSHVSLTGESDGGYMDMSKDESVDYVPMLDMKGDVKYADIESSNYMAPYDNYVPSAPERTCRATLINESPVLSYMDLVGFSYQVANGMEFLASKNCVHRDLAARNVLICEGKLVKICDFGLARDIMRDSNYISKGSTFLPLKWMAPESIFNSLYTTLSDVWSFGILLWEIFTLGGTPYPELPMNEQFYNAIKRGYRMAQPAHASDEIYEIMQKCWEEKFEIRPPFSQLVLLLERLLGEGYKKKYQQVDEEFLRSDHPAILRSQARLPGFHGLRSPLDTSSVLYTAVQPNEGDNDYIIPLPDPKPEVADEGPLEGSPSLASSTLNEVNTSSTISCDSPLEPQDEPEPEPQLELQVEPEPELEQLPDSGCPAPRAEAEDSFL
Sequence of Epidermal growth factor receptor (Homo sapiens) (P00533 whole entry): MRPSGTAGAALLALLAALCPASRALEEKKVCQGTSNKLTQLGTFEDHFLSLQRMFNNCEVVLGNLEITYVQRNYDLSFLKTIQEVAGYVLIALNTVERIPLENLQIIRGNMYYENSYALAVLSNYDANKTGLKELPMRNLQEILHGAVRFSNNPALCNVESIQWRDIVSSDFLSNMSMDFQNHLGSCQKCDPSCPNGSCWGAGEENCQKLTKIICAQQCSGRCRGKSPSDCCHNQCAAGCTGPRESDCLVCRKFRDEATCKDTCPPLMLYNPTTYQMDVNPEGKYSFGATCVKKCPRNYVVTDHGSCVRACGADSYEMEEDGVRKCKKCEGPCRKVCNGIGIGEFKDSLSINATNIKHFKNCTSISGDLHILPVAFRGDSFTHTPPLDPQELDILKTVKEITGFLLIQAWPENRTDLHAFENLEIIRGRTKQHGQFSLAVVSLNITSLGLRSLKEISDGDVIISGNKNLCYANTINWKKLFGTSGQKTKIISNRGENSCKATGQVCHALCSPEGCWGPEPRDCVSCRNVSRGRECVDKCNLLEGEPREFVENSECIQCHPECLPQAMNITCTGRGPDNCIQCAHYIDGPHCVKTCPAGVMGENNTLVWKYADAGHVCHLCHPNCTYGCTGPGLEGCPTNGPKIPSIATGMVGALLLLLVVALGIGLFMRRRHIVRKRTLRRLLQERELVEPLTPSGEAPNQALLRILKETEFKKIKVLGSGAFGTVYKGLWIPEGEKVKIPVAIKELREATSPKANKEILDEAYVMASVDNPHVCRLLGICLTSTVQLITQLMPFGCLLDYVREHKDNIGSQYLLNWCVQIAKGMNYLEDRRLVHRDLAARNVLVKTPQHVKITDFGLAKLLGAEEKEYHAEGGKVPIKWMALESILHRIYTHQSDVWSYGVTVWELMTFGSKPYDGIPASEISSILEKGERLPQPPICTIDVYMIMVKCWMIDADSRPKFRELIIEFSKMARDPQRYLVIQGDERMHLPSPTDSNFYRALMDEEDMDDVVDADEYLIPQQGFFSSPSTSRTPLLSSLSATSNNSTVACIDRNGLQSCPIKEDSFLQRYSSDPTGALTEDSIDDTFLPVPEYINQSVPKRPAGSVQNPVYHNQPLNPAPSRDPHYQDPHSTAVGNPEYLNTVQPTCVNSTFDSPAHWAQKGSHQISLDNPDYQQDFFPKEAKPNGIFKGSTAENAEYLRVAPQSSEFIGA
Sequence of Insulin receptor (Homo sapiens) (P06213 28-758 limits assumed): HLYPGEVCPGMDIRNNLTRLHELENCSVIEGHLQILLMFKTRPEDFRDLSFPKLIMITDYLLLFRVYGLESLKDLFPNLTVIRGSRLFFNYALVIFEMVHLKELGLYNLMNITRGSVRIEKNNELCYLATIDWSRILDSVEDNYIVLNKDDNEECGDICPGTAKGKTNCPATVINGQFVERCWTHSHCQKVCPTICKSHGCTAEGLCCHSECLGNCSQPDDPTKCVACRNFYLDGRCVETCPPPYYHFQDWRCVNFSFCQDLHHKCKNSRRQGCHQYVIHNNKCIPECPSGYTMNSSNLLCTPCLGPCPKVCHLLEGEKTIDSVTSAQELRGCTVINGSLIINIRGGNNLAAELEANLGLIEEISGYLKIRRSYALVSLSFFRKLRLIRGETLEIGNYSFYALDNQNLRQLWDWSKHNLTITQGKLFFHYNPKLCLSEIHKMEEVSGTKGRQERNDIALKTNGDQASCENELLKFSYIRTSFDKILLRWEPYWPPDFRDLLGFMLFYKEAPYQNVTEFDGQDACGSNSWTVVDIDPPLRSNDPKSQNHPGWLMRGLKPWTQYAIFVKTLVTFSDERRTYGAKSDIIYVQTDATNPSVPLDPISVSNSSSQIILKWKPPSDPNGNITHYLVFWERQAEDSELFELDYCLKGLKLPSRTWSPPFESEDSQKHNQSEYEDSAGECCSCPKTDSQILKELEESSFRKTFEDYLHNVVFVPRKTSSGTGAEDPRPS
Sequence of Insulin receptor (Homo sapiens) (P06213 763-1382 limits assumed): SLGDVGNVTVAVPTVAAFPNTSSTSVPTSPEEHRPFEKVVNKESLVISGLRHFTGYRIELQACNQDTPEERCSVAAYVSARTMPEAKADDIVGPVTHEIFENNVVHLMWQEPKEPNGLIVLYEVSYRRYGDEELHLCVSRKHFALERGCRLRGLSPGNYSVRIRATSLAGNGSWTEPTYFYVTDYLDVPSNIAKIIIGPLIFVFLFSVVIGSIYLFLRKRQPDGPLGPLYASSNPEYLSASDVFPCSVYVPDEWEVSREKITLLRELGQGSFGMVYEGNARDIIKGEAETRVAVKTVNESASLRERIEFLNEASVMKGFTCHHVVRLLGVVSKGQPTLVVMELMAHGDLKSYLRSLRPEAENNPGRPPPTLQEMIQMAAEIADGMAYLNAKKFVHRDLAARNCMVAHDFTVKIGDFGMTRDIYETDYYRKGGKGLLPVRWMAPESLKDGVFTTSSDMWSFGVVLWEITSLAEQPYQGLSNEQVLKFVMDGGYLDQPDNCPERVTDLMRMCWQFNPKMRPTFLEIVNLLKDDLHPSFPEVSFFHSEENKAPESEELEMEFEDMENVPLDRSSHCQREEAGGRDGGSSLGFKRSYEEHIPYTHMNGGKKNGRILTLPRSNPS
Sequence of RAC-gamma serine/threonine-protein kinase (Homo sapiens) (Q9Y243 whole entry): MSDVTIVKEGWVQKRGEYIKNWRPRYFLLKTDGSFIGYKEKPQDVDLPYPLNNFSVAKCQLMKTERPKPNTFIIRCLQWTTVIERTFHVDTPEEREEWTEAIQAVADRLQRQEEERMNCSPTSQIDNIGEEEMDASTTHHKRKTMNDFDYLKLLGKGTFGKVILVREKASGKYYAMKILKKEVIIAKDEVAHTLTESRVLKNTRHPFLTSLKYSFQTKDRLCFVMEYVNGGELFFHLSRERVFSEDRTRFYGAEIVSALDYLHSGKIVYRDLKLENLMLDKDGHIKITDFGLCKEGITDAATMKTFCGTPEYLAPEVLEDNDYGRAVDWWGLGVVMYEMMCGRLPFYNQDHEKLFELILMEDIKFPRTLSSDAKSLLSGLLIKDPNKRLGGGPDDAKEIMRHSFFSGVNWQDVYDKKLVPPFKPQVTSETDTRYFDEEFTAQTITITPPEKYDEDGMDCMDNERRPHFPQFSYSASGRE

Row | Structure (SMILES) | EC50 (COLO 205) [nM] | EC50 (A-375) [nM] | IC50 [1] [nM] | half-life [2] [h] | inhibition [3] | inhibition [4] | half-life [6] [h] | inhibition [7] | inhibition [8] | inhibition [10] | inhibition [11] | inhibition [12] | inhibition (INH) [13] | inhibition [14] | inhibition [15] | inhibition [17] | inhibition [19] | inhibition [20] | inhibition [21] | inhibition [22] | also measured
1 | Cc1c(Nc2ccc(I)cc2F)c(C(=O)NOCCO)c2n(c1=O)CCC2 | 1 | 2 | 38 | 0.667 | inactive | inactive | 1.65 | inactive | inactive | inactive | inactive | inactive | Not Active | inactive | inactive | inactive | inactive | inactive | inactive | inactive | inhibition (HL-60): Active; inhibition [5]: Active; AUC/dose (Rattus norvegicus): 204 ng·h/mL/mg/kg; Vd [9]: 0.971 L/kg; clearance [16]: 21.4 mL/min/kg; bioavailability [18]: 29%; inhibition [23]: inactive; inhibition [24]: inactive; inhibition [25]: inactive; inhibition [26]: inactive
2 | O=C(NOCCO)c1c(Nc2ccc(I)cc2F)c(F)c(=O)n2c1CCC2 | 1 | 3 | 25 | 2.07 | inactive | inactive | > 3.33 | inactive | inactive | inactive | inactive | inactive | Not Active | inactive | inactive | inactive | inactive | inactive | inactive | inactive | AUC/dose (Rattus norvegicus): 262 ng·h/mL/mg/kg; Vd [9]: 0.745 L/kg; clearance [16]: 12.9 mL/min/kg; bioavailability [18]: 21%; inhibition [23]: inactive; inhibition [24]: inactive; inhibition [25]: inactive; inhibition [26]: inactive
3 | Cn1c(Nc2ccc(I)cc2F)c(C(=O)NOC[C@H](O)CO)c2c1C(=O)CCC2 | 2.5 | 3 | 20 | 0.433 | inactive | inactive | 0.6 | inactive | inactive | inactive | inactive | inactive | Not Active | inactive | inactive | inactive | inactive | inactive | inactive | inactive | AUC/dose (Rattus norvegicus): 88 ng·h/mL/mg/kg; Vd [9]: 1.16 L/kg; clearance [16]: 23.7 mL/min/kg; bioavailability [18]: 12%; inhibition [23]: inactive; inhibition [24]: inactive; inhibition [25]: inactive; inhibition [26]: inactive
4 | C#Cc1ccc(Nc2c(C(=O)NOCCO)c3c(n2C)C(=O)CC3)c(F)c1 | 17 | 34 | 36 | 2.5 | inactive | inactive | 1.78 | inactive | inactive | inactive | inactive | inactive | Not Active | inactive | inactive | inactive | inactive | inactive | inactive | inactive | AUC/dose (Rattus norvegicus): 512 ng·h/mL/mg/kg; Vd [9]: 1.19 L/kg; clearance [16]: 15.6 mL/min/kg; bioavailability [18]: 51%; inhibition [23]: inactive; inhibition [24]: inactive; inhibition [25]: inactive; inhibition [26]: inactive
5 | C#Cc1ccc(Nc2c(C(=O)NOCCO)c3c(n2C)C(=O)CCC3)c(F)c1 | 10 | 15 | 32 | 0.633 | inactive | inactive | 0.567 | inactive | inactive | inactive | inactive | inactive | Not Active | inactive | inactive | inactive | inactive | inactive | inactive | inactive | inhibition [27]: Active; AUC/dose (Rattus norvegicus): 1670 ng·h/mL/mg/kg; Vd [9]: 0.596 L/kg; clearance [16]: 5.9 mL/min/kg; bioavailability [18]: 61%; inhibition [23]: inactive; inhibition [24]: inactive; inhibition [25]: inactive; inhibition [26]: inactive
6 | O=C(NOC[C@@H](O)CO)c1c(Nc2ccc(I)cc2F)c(F)c(=O)n2c1CCC2 | 44 | 139 | 94 | > 3.33 | inactive | inactive | > 3.33 | inactive | inactive | inactive | inactive | inactive | Not Active | inactive | inactive | inactive | inactive | inactive | inactive | inactive | inhibition [23]: inactive; inhibition [24]: inactive; inhibition [25]: inactive; inhibition [26]: inactive

— ChEMBL document CHEMBL2010712, “Design and synthesis of orally available MEK inhibitors with potent in vivo antitumor efficacy” (Bioorg Med Chem Lett, 2012)
